In ChEMBL document CHEMBL1143402 (PLoS Med, 2006) one finds Activity data, which are given here for one molecule.

Holding throughout (assay type): ADME, organism-based
Data set [1] deals with Mycobacterium tuberculosis variant bovis. The experiment in a line: Drug metabolism in Mycobacterium bovis BCG Tokyo assessed as cell pellet [14C]OPC-67683 metabolite level after 48 hrs by scintillation counting. In short, it runs like this:
(§1)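 ^14C-labelled drug (0.5 mg/ml stock) added 15 µl to 585 µl 7H9/TN-ADC culture, incubated 48 h. Acetonitrile (2 volumes) added, then centrifuged. Supernatant counted by scintillation; pellet dissolved in 2 M NaOH, 1 h at 60 °C, then counted. DPM expressed relative to broth control supernatant.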

For data set [2] the test system is unchanged. As to the kind of experiment: Drug metabolism in OPC-67683 resistant Mycobacterium bovis BCG Tokyo assessed as cell supernatant [14C]OPC-67683 metabolite level after 48 hrs by scintillation counting. Summed up:
as §1

For data set [3] the test system is unchanged. As to the kind of experiment: Drug metabolism in Mycobacterium bovis BCG Tokyo assessed as cell supernatant [14C]OPC-67683 metabolite level after 48 hrs by scintillation counting. Summed up: as §1

With `C[C@]1(COc2ccc(N3CCC(Oc4ccc(OC(F)(F)F)cc4)CC3)cc2)Cn2cc([N+](=O)[O-])nc2O1`, the Activity is listed as 22% in data set [1], 105% in data set [2] and 82% in data set [3].
